As a reminder, the pIC50 is the negative decadic logarithm of the IC50, by convention in mol/L. High values mean a small IC50, low ones a large IC50.

In ChEMBL document CHEMBL1124208, “Retro-inverso concept applied to the complete inhibitors of enkephalin-degrading enzymes” (J Med Chem, 1988) one finds IC50 data, which are given here for 14 compounds.

One assay deals with T1, Neprilysin (Oryctolagus cuniculus, UniProt P08049).
T1 sequence (P08049 whole entry): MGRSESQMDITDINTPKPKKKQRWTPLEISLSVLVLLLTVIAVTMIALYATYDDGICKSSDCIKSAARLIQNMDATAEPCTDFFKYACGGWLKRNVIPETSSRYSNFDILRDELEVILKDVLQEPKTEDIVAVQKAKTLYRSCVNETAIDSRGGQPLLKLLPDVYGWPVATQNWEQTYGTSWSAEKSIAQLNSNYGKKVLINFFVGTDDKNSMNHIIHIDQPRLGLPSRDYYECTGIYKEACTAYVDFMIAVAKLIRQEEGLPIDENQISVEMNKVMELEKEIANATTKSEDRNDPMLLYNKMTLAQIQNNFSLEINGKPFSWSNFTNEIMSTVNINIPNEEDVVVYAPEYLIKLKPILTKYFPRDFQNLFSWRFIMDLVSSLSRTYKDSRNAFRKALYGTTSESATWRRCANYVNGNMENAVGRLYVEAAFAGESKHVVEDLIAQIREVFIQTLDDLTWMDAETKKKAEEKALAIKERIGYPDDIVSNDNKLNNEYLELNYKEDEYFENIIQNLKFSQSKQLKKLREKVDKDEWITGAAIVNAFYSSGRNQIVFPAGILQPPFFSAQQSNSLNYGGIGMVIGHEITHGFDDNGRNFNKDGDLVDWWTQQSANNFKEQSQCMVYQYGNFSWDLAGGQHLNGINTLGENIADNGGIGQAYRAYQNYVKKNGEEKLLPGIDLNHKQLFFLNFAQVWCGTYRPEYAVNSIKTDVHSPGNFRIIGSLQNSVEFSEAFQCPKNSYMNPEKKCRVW
The experiment in a line: Inhibition of [3H]Ala2-Leu-enkephalin binding to Neutral endopeptidase (NEP). The method, boiled down:
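NEP purified to homogeneity from rabbit kidney (single 94 kD band on SDS-PAGE), 1 pmol/100 μL final. Enzyme preincubated 15 min at 25 °C with or without increasing inhibitor in 50 mM Tris-HCl pH 7.0. [3H]D-Ala2-Leu-enkephalin then added at 20 nM final and the reaction stopped after 30 min with HCl. IC50 from log probit analysis of five inhibitor concentrations, mean ± SEM of four independent experiments.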

A short description of assay [1]: Inhibition of [3H]Leu-enkephalin binding to aminopeptidase. On the set-up: species or system Sus scrofa. The method in brief: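 Uses commercial purified pig kidney aminopeptidase N without further purification. Enzyme preincubated 15 min at 25 °C with inhibitor in 50 mM Tris-HCl pH 7.0. [3H]Leu-enkephalin then added at 10 nM final (Km 50 μM) and the reaction stopped with HCl. IC50 by log probit analysis of five inhibitor concentrations, mean ± SEM of four independent experiments.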

Assay [2] can be described thus: Inhibition of [3H]Leu-enkephalin binding to Dipeptidyl aminopeptidase (DAP). On the set-up: species or system Rattus norvegicus. The method, boiled down:
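Membrane-bound DAP partially purified from rat brain. […] IC50 by log probit analysis of five inhibitor concentrations, mean ± SEM of four independent experiments.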

pIC50: −log10 of the molar value.

As to `C[C@H](NC(=O)[C@@H](CC(=O)NO)Cc1ccccc1)C(=O)O` (racemic) [KELATORPHAN], the pIC50 on Neprilysin is 8.77; in assay [1], 6.42; in assay [2], 9.05.
For `CN(O)C(=O)C[C@@H](Cc1ccccc1)NC(=O)CC(=O)O`, the pIC50 at Neprilysin was 5.76; in assay [1], < 4.00.
As to `CC(C(=O)O)C(=O)NC(Cc1ccccc1)C(=O)NO` (stereo in doubt; 9), the pIC50 was 6.49 on Neprilysin, ~4.00 in assay [1] and 7.15 in assay [2].
Regarding `O=C(CC(Cc1ccccc1)C(=O)NC(Cc1ccccc1)C(=O)O)NO` (racemic), the negative-log IC50 (pIC50) at Neprilysin is 8.60; in assay [1] it was 6.89.
In the case of `O=C(O)CC(=O)N[C@H](Cc1ccccc1)C(=O)NO`, the pIC50 at Neprilysin was 5.47; in assay [1] it was ~4.70; in assay [2], ~4.49.
Turning to `CC(C(=O)O)C(=O)NC(Cc1ccccc1)C(=O)NO` (stereo in doubt; 8), the pIC50 at Neprilysin was 6.02; in assay [1], 5.21; in assay [2], 5.57.
For `O=C(O)CC(=O)N[C@@H](CC(=O)NO)Cc1ccccc1`, the pIC50 on Neprilysin is 9.30; in assay [1], 5.70; in assay [2], 6.85.
`O=C(O)CNC(=O)C(CC(=O)NO)Cc1ccccc1` (racemic): the pIC50 in assay [1] was 5.70; in assay [2] it was 7.68.
Turning to `O=C(O)CC(=O)N[C@H](CC(=O)NO)Cc1ccccc1`, the negative logarithm of the IC50 (pIC50) is 8.60 at Neprilysin, 3.82 in assay [1] and 6.35 in assay [2].
On to `O=C(O)CNC(=O)C(Cc1ccccc1)C(=O)NO` (racemic), for which the pIC50 in assay [1] is 4.00; in assay [2] it was 4.46.
Take `O=C(O)CC(=O)N[C@@H](Cc1ccccc1)C(=O)NO`: the values for the negative-log IC50 (pIC50) (on Neprilysin; in assay [1]; in assay [2]) were 5.60, 3.40 and 5.70, respectively.
Turning to `O=C(CC(Cc1ccccc1)NC(=O)C(Cc1ccccc1)C(=O)O)NO` (stereo unspecified), the pIC50 at Neprilysin was 8.43; in assay [1] it was 5.21; in assay [2] it was 7.49.
The compound `CN(O)C(=O)[C@@H](Cc1ccccc1)NC(=O)CC(=O)O` had a pIC50 on Neprilysin of 5.22.
For the compound `CC(C(=O)O)C(=O)NC(CC(=O)NO)Cc1ccccc1` (stereo unspecified), the pIC50 at Neprilysin was 8.80; in assay [1], 5.07; in assay [2], 7.76.
